The values that follow come from ChEMBL document CHEMBL1759881, “Synthesis and anti-inflammatory activity of ent-kaurene derivatives” (Eur J Med Chem, 2011).

As a reminder, the IC50 is the point on the concentration scale where inhibition reaches its midpoint.

In one data set the test system is RAW264.7. The data set is described as follows: Antiinflammatory activity in mouse RAW264.7 cells assessed as inhibition of LPS-induced nitric oxide release pretreated for 15 mins before LPS challenge measured after 24 hrs by Griess method. It is filed as functional, cell-based. The essentials: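 RAW 264.7 cells pre-incubated 15 min with compound (1–25 range in the table; 1, 5, 10, 25, 50 for dose-response) or DMSO vehicle, then LPS 250 ng/ml for 24 h. Nitrite in supernatant measured by Griess reagent, absorbance at 548 nm against NaNO2 standard. IC50 is the concentration giving 50% inhibition of NO release. Means ± SD of three independent experiments in triplicate.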

Data set [1] in a line: Cytotoxicity against LPS-stimulated mouse RAW264.7 cells assessed as cell viability at 1 to 25 uM pretreated for 15 mins before LPS challenge measured after 24 hrs by MTT assay. It is filed as cell-based. The following applies: LPS-stimulated RAW264.7 cells, read-out: Activity. A digest of the protocol: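 RAW 264.7 cells plated at 10⁵ cells/well, treated with compound at 1–25 in the presence of LPS 250 ng/ml for 24 h. MTT then added for 4 h at 37 °C, formazan extracted in DMSO, absorbance read at 540 nm. Viability expressed relative to untreated controls. Triplicate wells, at least three independent experiments.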
A general note: Tetrazolium assays rely on reduction of a dye to a coloured formazan, in cell work by metabolically active cells.

Where only a bound is given, the exact number is not on record here.

For the molecule `C=C1C(=O)[C@@]23CC[C@@H]4[C@](C)(C(=O)OC)CCC[C@@]4(C)C2=CC[C@@H]1C3`, the IC50 in the data set on RAW264.7 came to 10 µM. In addition, in data set [1], the viability at 24 h, up to 25 µM was found to be 50%.

As for `COC(=O)[C@]1(C)CCC[C@@]2(C)C3=CC[C@@H]4C[C@@]3(CC[C@H]12)C[C@]4(O)CO`, the IC50 with RAW264.7 is > 25 µM. Also, the viability at 24 h, up to 25 µM in data set [1] was 35%.

As to `C=C1[C@@H]2CC=C3[C@@](CC[C@@H]4[C@](C)(C(=O)OC)CCC[C@@]34C)(C2)[C@H]1OC(C)=O`, the IC50 in the data set with RAW264.7 was > 25 µM. Moreover, the viability at 24 h, up to 25 µM in data set [1] is 50%.

As to `C=C1C[C@@]23CC[C@H]4[C@@](C)(CCC[C@@]4(C)C(=O)OC)[C@@H]2CC[C@@H]1C3` [KAURENOIC ACID METHYL ESTER], the IC50 in the data set on RAW264.7 turned out to be 25 µM. In data set [1], the viability at 24 h, up to 25 µM was 90%.

As to `C=C1C(=O)[C@@]23CC[C@H]4[C@@](C)(CCC[C@@]4(C)C(=O)OC)[C@@H]2CC[C@@H]1C3`, the IC50 in the data set on RAW264.7 was 4 µM. Besides, the viability at 24 h, up to 25 µM in data set [1] is 32%.

Turning to `C=C1C[C@@]23CC[C@@H]4[C@](C)(C(=O)OC)CCC[C@@]4(C)C2=CC[C@@H]1C3` [GRANDIFLORENIC ACID METHYL ESTER], in the data set on RAW264.7, the IC50 amounted to 5 µM and the inhibition entry was “Dose-dependent effect”. In addition, the viability at 24 h, up to 25 µM in data set [1] came to 100%.

As to `COC(=O)[C@]1(C)CCCC2(C)[C@@H]3CC[C@@H]4C[C@@]3(CC[C@@H]21)C[C@@]41CO1` (stereo not given in full), in the data set on RAW264.7, the IC50 was > 25 µM. The viability at 24 h, up to 25 µM in data set [1] is 66%.

For the molecule `COC(=O)[C@]1(C)CCC[C@@]2(C)[C@@H]3CC[C@@H]4C[C@@]3(CC[C@@H]21)[C@@H](O)C4=O`, the IC50 in the data set with RAW264.7 is > 25 µM. The viability at 24 h, up to 25 µM in data set [1] came out at 95%.

For `C=C1C[C@@]23CC[C@@H]4[C@](C)(CO)CCC[C@@]4(C)[C@@H]2CC[C@@H]1C3`, the IC50 in the data set with RAW264.7 is 10 µM. In addition, the viability at 24 h, up to 25 µM in data set [1] worked out at 80%.

Turning to `C=C1C[C@@]23CC[C@@H]4[C@](C)(COC(C)=O)CCC[C@@]4(C)C2=CC[C@@H]1C3`, the IC50 in the data set with RAW264.7 was determined as 10 µM. Also, in data set [1], the viability at 24 h, up to 25 µM is 90%.

Regarding `C=C1C[C@@]23CC[C@H]4[C@@](C)(CCC[C@@]4(C)C(=O)O)[C@@H]2CCC1C3` (single isomer, unassigned) [KAURENOIC ACID], in the data set with RAW264.7, the IC50 was > 25 µM. Further, the viability at 24 h, up to 25 µM in data set [1] stood at 70%.

Regarding `C=C1[C@@H]2CC[C@H]3[C@]4(C)CCC[C@@](C)(C(=O)OC)[C@H]4CC[C@]3(C2)[C@H]1OC(=O)CCCCCCCCCCC`, the 50% inhibitory concentration (IC50) in the data set on RAW264.7 is > 25 µM. Further, in data set [1], the viability at 24 h, up to 25 µM was 95%.

`COC(=O)[C@]1(C)CCC[C@@]2(C)[C@@H]3CC[C@@H]4C[C@@]3(CC[C@@H]21)C[C@]4(C)O`: the IC50 in the data set with RAW264.7 turned out to be 25 µM. Moreover, in data set [1], the viability at 24 h, up to 25 µM turned out to be 52%.

Regarding `COC(=O)[C@]1(C)CCC[C@@]2(C)C3=CC[C@@H]4C[C@]3(C=C4C=O)CC[C@H]12`, the IC50 with RAW264.7 came out at 25 µM. The viability at 24 h, up to 25 µM in data set [1] worked out at 18%.

For the molecule `COC(=O)[C@]1(C)CCC[C@@]2(C)[C@@H]3CC[C@@H]4C[C@@]3(CC[C@@H]21)[C@@H](OC(C)=O)C4=O`, the IC50 with RAW264.7 was > 25 µM. Besides, in data set [1], the viability at 24 h, up to 25 µM was 99%.

Take `COC(=O)[C@]1(C)CCC[C@@]2(C)[C@@H]3CC[C@@H]4C[C@@]3(CC[C@@H]21)[C@H]1O[C@@]41C`: in the data set with RAW264.7, the half-maximal inhibitory concentration (IC50) was 14 µM. Further, the viability at 24 h, up to 25 µM in data set [1] is 95%.

Consider `C[C@@]12CCC[C@@](C)(C(=O)OC[Si](C)(C)C)[C@H]1CC[C@]13CC(=O)O[C@H](CC[C@H]12)C3`, for which, in the data set on RAW264.7, the IC50 was determined as 5 µM and the inhibition result was “Dose-dependent effect”. Besides, in data set [1], the viability at 24 h, up to 25 µM worked out at 95%.

With `C[C@@]12CCC[C@@](C)(C(=O)OCc3ccccc3)[C@H]1CC[C@]13CC(=O)O[C@H](CC[C@H]12)C3`, the IC50 with RAW264.7 was > 25 µM. Besides, the viability at 24 h, up to 25 µM in data set [1] turned out to be 50%.

Take `C=C1[C@@H]2CC[C@H]3[C@]4(C)CCC[C@@](C)(C(=O)OC)[C@H]4CC[C@]3(C2)[C@H]1OC(C)=O`: the IC50 in the data set on RAW264.7 was > 25 µM. In addition, in data set [1], the viability at 24 h, up to 25 µM was found to be 40%.

With `COC(=O)[C@]1(C)CCC[C@@]2(C)[C@@H]3CC[C@@H]4C[C@@]3(CC[C@@H]21)C[C@]4(C)OC`, the IC50 in the data set on RAW264.7 is > 25 µM. The viability at 24 h, up to 25 µM in data set [1] was determined as 90%.

Turning to `C=C1C[C@@]23CC[C@H]4[C@@](C)(CCC[C@@]4(C)C(=O)OCc4ccccc4)[C@@H]2CC[C@@H]1C3` [KAURENOIC ACID BENZYL ESTER], the IC50 with RAW264.7 is > 25 µM. Moreover, the viability at 24 h, up to 25 µM in data set [1] amounted to 46%.

As for `COC(=O)[C@]1(C)CCC[C@@]2(C)[C@@H]3CC[C@@H]4C[C@@]3(CC[C@@H]21)C[C@@]4(O)CO`, in the data set with RAW264.7, the IC50 turned out to be 5 µM. The viability at 24 h, up to 25 µM in data set [1] was found to be 69%.

Regarding `COC(=O)[C@]1(C)CCC[C@@]2(C)[C@@H]3CC[C@@H]4C[C@@]3(CC[C@@H]21)C[C@H]4/C=N/O`, the IC50 in the data set on RAW264.7 was > 25 µM. Besides, in data set [1], the viability at 24 h, up to 25 µM amounted to 25%.

In the case of `C=C1C[C@@]23CC[C@@H]4C(C)(C(=O)O)CCC[C@@]4(C)C2=CC[C@@H]1C3` (stereo not given in full), the IC50 in the data set on RAW264.7 is 15 µM. Further, the viability at 24 h, up to 25 µM in data set [1] amounted to 90%.

In the case of `C[C@@]12CCC[C@@](C)(C(=O)OCc3ccccc3)[C@H]1CC[C@]13CC(=O)[C@H](CC[C@H]12)C3`, the IC50 with RAW264.7 was 12 µM. For the same molecule, the viability at 24 h, up to 25 µM in data set [1] amounted to 95%.

Regarding `COC(=O)[C@]1(C)CCC[C@@]2(C)[C@@H]3CC[C@@H]4C[C@@]3(CC[C@@H]21)C(=O)OC4=O`, the concentration for half-maximal inhibition (IC50) in the data set on RAW264.7 is > 25 µM. Also, the viability at 24 h, up to 25 µM in data set [1] was found to be 95%.

With `COC(=O)[C@]1(C)CCC[C@@]2(C)[C@@H]3CC[C@@H]4C[C@@]3(CC[C@@H]21)C[C@]4(C)Cl`, the IC50 with RAW264.7 is > 25 µM. Also, the viability at 24 h, up to 25 µM in data set [1] was found to be 82%.

For the molecule `C=C1[C@@H]2CC[C@H]3[C@]4(C)CCC[C@@](C)(C(=O)O)[C@H]4CC[C@]3(C2)[C@H]1O`, the IC50 in the data set with RAW264.7 is > 25 µM. Also, the viability at 24 h, up to 25 µM in data set [1] worked out at 100%.

Turning to `COC(=O)[C@]1(C)CCC[C@@]2(C)C3=CC[C@@H]4C[C@@]3(CC[C@H]12)C[C@H]4C`, the IC50 in the data set with RAW264.7 was > 25 µM. Further, in data set [1], the viability at 24 h, up to 25 µM was determined as 95%.

With `C=C1[C@H]2CC3=C([C@H](C2)[C@@H]1O)[C@]1(C)CCC[C@@](C)(C(=O)OC)[C@H]1CC3`, in the data set on RAW264.7, the IC50 was > 25 µM. In addition, the viability at 24 h, up to 25 µM in data set [1] is 30%.

Regarding `C[C@@]1(CO)CCC[C@]2(C)[C@@H]1CC[C@@]13C[C@@H](CC[C@H]12)[C@@](C)(O)C3`, the IC50 in the data set with RAW264.7 is > 25 µM. In addition, in data set [1], the viability at 24 h, up to 25 µM was found to be 95%.

On to `COC(=O)[C@]1(C)CCC[C@@]2(C)[C@@H]3CC[C@@H]4C[C@]3(C=C4C=O)CC[C@@H]21`, for which, in the data set with RAW264.7, the IC50 was 5 µM. Besides, the viability at 24 h, up to 25 µM in data set [1] came to 76%.

Turning to `C=C1[C@@H]2CC=C3[C@@](CC[C@@H]4[C@](C)(C(=O)OC)CCC[C@@]34C)(C2)[C@H]1O`, in the data set with RAW264.7, the IC50 is > 25 µM. The viability at 24 h, up to 25 µM in data set [1] was 67%.

With `C=C1C[C@@]23CC[C@@H]4[C@](C)(CO)CCC[C@@]4(C)C2=CC[C@@H]1C3`, in the data set on RAW264.7, the IC50 was > 25 µM. Besides, the viability at 24 h, up to 25 µM in data set [1] was 50%.
